Laboratory results from ChEMBL document CHEMBL3769334, “Interaction of prodigiosin with HSA and β-Lg: Spectroscopic and molecular docking studies” (Bioorg Med Chem, 2016).

Legend:
[1] = target: T1, Albumin (Homo sapiens, UniProt P02768); experiment: Binding affinity to human serum albumin at 310 K after 10 mins by fluorescence assay; format: ADME; conditions: isolated protein
How it was run: (§1)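 HSA at 0.4 µM in 20 mM Tris pH 7.4, titrated with prodigiosin at 0–3.2 µM from a methanol stock. Samples equilibrated 10 min after each addition. Excitation 295 nm, emission 310–600 nm, intensity read at the emission maximum. Run at 290, 300 and 310 K. Kb and n from log[(F0−F)/F] versus log[Q].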

[2] = target: T2, Beta-lactoglobulin (Bos taurus, UniProt P02754); experiment: Binding affinity to bovine beta-lactoglobulin assessed as Stern-Volmer quenching constant at 300 K after 10 mins by fluorescence assay; format: ADME; conditions: cattle
T2 sequence (P02754 whole entry): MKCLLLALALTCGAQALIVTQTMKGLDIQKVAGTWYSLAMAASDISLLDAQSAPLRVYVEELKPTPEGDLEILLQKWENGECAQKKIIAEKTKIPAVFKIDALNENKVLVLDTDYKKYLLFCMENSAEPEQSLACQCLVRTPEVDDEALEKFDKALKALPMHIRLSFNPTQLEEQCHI
How it was run: (§2)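 Intrinsic Trp fluorescence of β-Lg at 1 µM in Tris-HCl pH 7.4, titrated with prodigiosin added from a methanol stock. Samples equilibrated 10 min after each addition. Excitation 295 nm, emission 310–600 nm, intensity read at the emission maximum. Run at 290, 300 and 310 K with a water-bath thermostat. Binding parameters taken from quenching data.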

[3] = target: T2, Beta-lactoglobulin; experiment: Binding affinity to bovine beta-lactoglobulin assessed as Stern-Volmer quenching constant at 310 K after 10 mins by fluorescence assay; format: ADME; conditions: cattle; how it was run: as §2
[4] = target: T1, Albumin; experiment: Binding affinity to human serum albumin assessed as bimolecular quenching rate constant at 300 K after 10 mins by fluorescence assay; format: ADME; conditions: isolated protein; how it was run: as §1
[5] = target: T2, Beta-lactoglobulin; experiment: Binding affinity to bovine beta-lactoglobulin assessed as association constant at pH 3 after 30 mins by fluorescence assay; format: ADME; conditions: cattle, pH 3, 0.5 h
How it was run: (§3)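 β-Lg solutions at pH 3.0, 5.5 and 7.4, incubated 30 min at 25 °C before prodigiosin was added. Intrinsic fluorescence excited at 295 nm, emission monitored at 310–600 nm.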

[6] = target: T1, Albumin; experiment: Binding affinity to human serum albumin at 300 K after 10 mins by fluorescence assay; format: ADME; conditions: isolated protein; how it was run: as §1
[7] = target: Beta-lactoglobulin (Bos taurus) (UniProt P02754); experiment: Binding affinity to bovine beta-lactoglobulin assessed as quenching of protein-compound complex at protein/compound molar ratio of 7 at 290 K after 10 mins by fluorescence assay; conditions: isolated protein
[8] = target: Beta-lactoglobulin (Bos taurus) (UniProt P02754); experiment: Binding affinity to bovine beta-lactoglobulin assessed as quenching of protein-compound complex at protein/compound molar ratio of 7 at 300 K after 10 mins by fluorescence assay; conditions: isolated protein
[9] = target: T2, Beta-lactoglobulin; experiment: Binding affinity to bovine beta-lactoglobulin at 290 K after 10 mins by fluorescence assay; format: ADME; conditions: cattle; how it was run: as §2
[10] = target: T2, Beta-lactoglobulin; experiment: Binding affinity to bovine beta-lactoglobulin at 300 K after 10 mins by fluorescence assay; format: ADME; conditions: cattle; how it was run: as §2
[11] = target: T1, Albumin; experiment: Binding affinity to human serum albumin assessed as Stern-Volmer quenching constant at 290 K after 10 mins by fluorescence assay; format: ADME; conditions: isolated protein; how it was run: as §1
[12] = target: T1, Albumin; experiment: Binding affinity to human serum albumin assessed as Stern-Volmer quenching constant at 300 K after 10 mins by fluorescence assay; format: ADME; conditions: isolated protein; how it was run: as §1
[13] = target: T1, Albumin; experiment: Binding affinity to human serum albumin assessed as quenching of protein-compound complex at protein/compound molar ratio of 7 at 300 to 310 K after 10 mins by fluorescence assay; format: ADME; conditions: isolated protein; how it was run: as §1
[14] = target: T2, Beta-lactoglobulin; experiment: Binding affinity to bovine beta-lactoglobulin assessed as bimolecular quenching rate constant at 310 K after 10 mins by fluorescence assay; format: ADME; conditions: cattle; how it was run: as §2
[15] = target: T1, Albumin; experiment: Binding affinity to human serum albumin assessed as bimolecular quenching rate constant at 290 K after 10 mins by fluorescence assay; format: ADME; conditions: isolated protein; how it was run: as §1
[16] = target: T1, Albumin; experiment: Binding affinity to human serum albumin assessed as Stern-Volmer quenching constant at 310 K after 10 mins by fluorescence assay; format: ADME; conditions: isolated protein; how it was run: as §1
[17] = target: T1, Albumin; experiment: Binding affinity to human serum albumin assessed as quenching of protein-compound complex at protein/compound molar ratio of 5 at 290 K after 10 mins by fluorescence assay; format: ADME; conditions: isolated protein; how it was run: as §1
[18] = target: T1, Albumin; experiment: Binding affinity to human serum albumin assessed as bimolecular quenching rate constant at 310 K after 10 mins by fluorescence assay; format: ADME; conditions: isolated protein; how it was run: as §1
[19] = target: T2, Beta-lactoglobulin; experiment: Binding affinity to bovine beta-lactoglobulin assessed as Stern-Volmer quenching constant at 290 K after 10 mins by fluorescence assay; format: ADME; conditions: cattle; how it was run: as §2
[20] = target: T2, Beta-lactoglobulin; experiment: Binding affinity to bovine beta-lactoglobulin at 310 K after 10 mins by fluorescence assay; format: ADME; conditions: cattle; how it was run: as §2
[21] = target: T1, Albumin; experiment: Displacement of warfarin from human serum albumin at 0.4 to 3.2 uM after 30 mins by fluorescence assay; conditions: 0.5 h
How it was run: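 HSA and warfarin at equal (1:1) concentrations, preincubated 30 min. Prodigiosin added at 0.4–3 µM. Fluorescence excited at 295 nm and recorded at 310–600 nm, with and without prodigiosin.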

[22] = target: T2, Beta-lactoglobulin; experiment: Binding affinity to bovine beta-lactoglobulin assessed as bimolecular quenching rate constant at 300 K after 10 mins by fluorescence assay; format: ADME; conditions: cattle; how it was run: as §2
[23] = target: T2, Beta-lactoglobulin; experiment: Binding affinity to bovine beta-lactoglobulin assessed as association constant at pH 7.4 after 30 mins by fluorescence assay; format: ADME; conditions: cattle, pH 7.4, 0.5 h; how it was run: as §3
[24] = target: T2, Beta-lactoglobulin; experiment: Binding affinity to bovine beta-lactoglobulin assessed as association constant at pH 5.5 after 30 mins by fluorescence assay; format: ADME; conditions: cattle, pH 5.5, 0.5 h; how it was run: as §3
[25] = target: T2, Beta-lactoglobulin; experiment: Binding affinity to bovine beta-lactoglobulin assessed as bimolecular quenching rate constant at 290 K after 10 mins by fluorescence assay; format: ADME; conditions: cattle; how it was run: as §2
[26] = target: T1, Albumin; experiment: Binding affinity to human serum albumin at 290 K after 10 mins by fluorescence assay; format: ADME; conditions: isolated protein; how it was run: as §1
[27] = target: Beta-lactoglobulin (Bos taurus) (UniProt P02754); experiment: Binding affinity to bovine beta-lactoglobulin assessed as quenching of protein-compound complex at protein/compound molar ratio of 4 at 310 K after 10 mins by fluorescence assay; conditions: isolated protein

T1 sequence (P02768 whole entry): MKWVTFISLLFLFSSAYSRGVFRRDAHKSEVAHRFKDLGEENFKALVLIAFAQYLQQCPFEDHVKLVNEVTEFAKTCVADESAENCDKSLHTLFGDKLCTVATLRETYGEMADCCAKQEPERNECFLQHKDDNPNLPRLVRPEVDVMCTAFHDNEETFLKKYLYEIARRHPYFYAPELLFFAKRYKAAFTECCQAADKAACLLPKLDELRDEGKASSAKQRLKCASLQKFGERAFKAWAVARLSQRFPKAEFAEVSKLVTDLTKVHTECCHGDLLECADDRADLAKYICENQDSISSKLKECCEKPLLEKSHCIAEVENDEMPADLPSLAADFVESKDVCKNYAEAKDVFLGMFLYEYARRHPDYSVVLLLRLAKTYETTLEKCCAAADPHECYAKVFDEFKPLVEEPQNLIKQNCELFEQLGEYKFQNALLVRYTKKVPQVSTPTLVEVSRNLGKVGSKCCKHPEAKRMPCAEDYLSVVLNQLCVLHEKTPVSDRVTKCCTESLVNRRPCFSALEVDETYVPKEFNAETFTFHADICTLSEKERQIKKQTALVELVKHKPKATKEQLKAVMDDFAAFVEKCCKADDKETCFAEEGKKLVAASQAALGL

Question: Which results are given for `CCCCCC1=C/C(=C\c2[nH]c(-c3ccc[nH]3)cc2OC)N=C1C`?
Answer: Activity [1]: Dose-dependent effect; Kb [1]: 34000 M⁻¹; KSV [2]: 7.28 ×10⁴ /M; KSV [3]: 10.6 ×10⁴ /M; Kq [4]: 6.891 ×10¹² /M/s; Ka [5]: 184 M⁻¹; Activity [6]: Dose-dependent effect; Kb [6]: 44100 M⁻¹; Activity [7]: 78%; Activity [8]: 82%; Kb [9]: 12500 M⁻¹; Kb [10]: 19900 M⁻¹; KSV [11]: 8.14 ×10⁴ /M; KSV [12]: 6.891 ×10⁴ /M; Activity [13]: 85%; Kq [14]: 8.28 ×10¹² /M/s; Kq [15]: 8.14 ×10¹² /M/s; KSV [16]: 4.043 ×10⁴ /M; Activity [17]: 80%; Kq [18]: 4.043 ×10¹² /M/s; KSV [19]: 5.02 ×10⁴ /M; Kb [20]: 53700 M⁻¹; Activity [21]: Active; Kq [22]: 5.69 ×10¹² /M/s; Ka [23]: 1.99 ×10⁴ /M; Ka [24]: 1548 M⁻¹; Kq [25]: 3.92 ×10¹² /M/s; Activity [26]: Dose-dependent effect; Kb [26]: 48400 M⁻¹; Activity [27]: 90%
